Results as given in PubChem BioAssay AID720717 (ICCB-Longwood Screening Facility, Harvard Medical School, 2013).
About 150 (0.29%) of roughly 51,000 compounds were called active. Many of the other results were omitted from the sample, so actives are more common in it than they were. Unmarked numbers belong to inactive results.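 How the source made its calls: active means both repeat wells score below -2 in polarization z-score versus plate sample wells, excluding overly bright wells; inactive means the rest.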

test system: LANA (ORF73) N-terminal peptide binding to nucleosomes, Human herpesvirus 8; test: inhibitors of KSHV LANA-nucleosome binding, primary screen, biochemical, fluorescence polarization, FITC-LANA1-23, chicken nucleosomes (AID 720717); conditions: FITC-LANA1-23 / chicken nucleosome fluorescence polarization; active compounds read low
How it was run: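 System – purified chicken nucleosomes with FITC-labelled LANA N-terminal peptide (1-23) · Amount – 240 nM purified chicken nucleosomes (480 nM peptide binding sites), final · Also added – 50 nM FITC-LANA1-23 probe · Medium – TEN-BT buffer, pH 7.5 · Incubation – compound with peptide–nucleosome mix 10–45 min at room temperature · Detection – fluorescence polarization, ex 480 nm, em 535 nm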

For `CN1CCc2c(c(S)[nH]c(=S)c2C#N)C1`, the z-score was -3.73 (active).

Compared with `CCOC(=O)c1sc2nc3c(cc2c1N)CN(C)CC3`, `Cc1cccc(NC(=O)OC2CN3CCC2CC3)c1` (stereo not given) is lower in z-score: 0.365 for the first, -0.799 for the second.

First: O=C(c1ccccc1)c1cc(Cl)ccc1NC(=O)C(F)(F)F
Second: CC1(C)CC(Nc2nc(Cl)c(C#N)c(Cl)c2Cl)CC(C)(C)N1
The z-score of the first is higher: -0.891 for the first, -1.52 for the second.
